Drawing on ChEMBL document CHEMBL1155475, “Semisynthesis and pharmacological activities of thyroxine analogs: Development of new angiogenesis modulators” (2010), this text covers Activity and inhibition for nine molecules.

Common to all, as to assay type: functional
Experiment [1] relates to Mus musculus. The experiment can be described thus: Stimulation of angiogenesis in Matrigel plug implanted C57BL/6 mouse assessed as increase of hemoglobin level after 14 days at 10 ug/plug by Matrigel assay. The essentials:
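Mouse subcutaneous Matrigel plug. Matrigel is kept cold and compound is added with or without agonist. Plugs are injected subcutaneously at three sites per animal, 100 µL total. On day 14 the plugs are collected, homogenized in ddH2O and centrifuged 4000 rpm for 10 min. Supernatant is mixed with Drabkin's reagent for 15–30 min, A540 is read, and hemoglobin (mg/mL) is taken from a standard curve. Three implants per mouse, n = 6 per group.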

The species entered for experiment [2] is Gallus gallus. The experiment can be described thus: Stimulation of angiogenesis of fertilized chicken egg membrane assessed as stimulation of blood vessel formation at 10 ug/CAM after 48 hrs by CAM assay. The essentials:
(§1)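 Chick chorioallantoic membrane model. Filter disks are soaked in 3 mg/mL cortisone acetate in 95% ethanol, air-dried, then saturated with test agent, L-T4 or FGF, and placed on the CAM. Agents are tested at 10 µg/CAM. Tissue beneath the disk is harvested after 48 h and examined by stereomicroscope at 50× with digital image capture. Data are mean ± SEM, n = 8.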

The species entered for experiment [3] is Gallus gallus. The experiment can be described thus: Antiangiogenesis of fertilized chicken egg membrane assessed as inhibition of FGF-induced blood vessel formation at 10 ug/CAM after 48 hrs by CAM assay. The essentials: as §1

For the molecule `CC(C)[Si](OC(=O)C(Cc1cc(I)c(Oc2cc(I)c(O)c(I)c2)c(I)c1)NC(=O)OC(C)(C)C)(C(C)C)C(C)C` (configuration not stated), the Activity in experiment [1] stood at 0%; in experiment [2] it was 4%.

In the case of `CC(C)(C)OC(=O)NC(Cc1cc(I)c(Oc2cc(I)c(OCC3CO3)c(I)c2)c(I)c1)C(=O)OCC1CO1` (configuration not stated), the values for the Activity in experiment [1] and in experiment [2] were 0% and 56%, respectively. As for `CCNC(Cc1cc(I)c(Oc2cc(I)c(O)c(I)c2)c(I)c1)C(=O)O` (configuration not stated), the results for the Activity in experiment [1] and in experiment [2] were 45% and 86%, respectively. For `N[C@@H](Cc1cc(I)c(Oc2cc(I)c(O)c(I)c2)c(I)c1)C(=O)O` [LEVOTHYROXINE] the same measures were 100% and 88%. `CCNC(Cc1cc(I)c(Oc2cc(I)c(O)c(I)c2)c(I)c1)C(=O)OCC` (configuration not stated): the inhibition (in general, the percentage by which the read-out fell short of the control) in experiment [3] came out at 38%. In the case of `CNC(Cc1cc(I)c(Oc2cc(I)c(O)c(I)c2)c(I)c1)C(=O)O` (configuration not stated), the values for the Activity in experiment [1] and in experiment [2] were 87% and 44%, respectively. As to `CCCC(=O)NC(Cc1cc(I)c(Oc2cc(I)c(O)c(I)c2)c(I)c1)C(=O)O` (configuration not stated), the Activity in experiment [1] was found to be 62%; in experiment [2], 34%.

Consider `CC(C)[Si](OC(=O)C(Cc1cc(I)c(Oc2cc(I)c(OCC3CO3)c(I)c2)c(I)c1)NC(=O)OC(C)(C)C)(C(C)C)C(C)C` (configuration not stated), for which the figures for the Activity in experiment [1] and in experiment [2] were 0% and 34%, respectively. Turning to `CC(=O)NC(Cc1cc(I)c(Oc2cc(I)c(OC(C)=O)c(I)c2)c(I)c1)C(=O)O` (configuration not stated), the figures for the Activity in experiment [1] and in experiment [2] were 95% and 67%, respectively.
